Experimental data published in ChEMBL document CHEMBL3822424, “Design and synthesis of 1H-pyrazolo[3,4-c]pyridine derivatives as a novel structural class of potent GPR119 agonists” (Bioorg Med Chem Lett, 2016).
Converted amounts (≈) assume the structure as drawn.

Tests used:
[1] = target: T1, Glucose-dependent insulinotropic receptor (Homo sapiens, UniProt Q8TDV5); experiment: Agonist activity at human GPR119 expressed in Flp-In-T-Rex-HEK293 cells after 30 mins by cAMP accumulation assay; format: functional, cell-based
T1 sequence (Q8TDV5 whole entry): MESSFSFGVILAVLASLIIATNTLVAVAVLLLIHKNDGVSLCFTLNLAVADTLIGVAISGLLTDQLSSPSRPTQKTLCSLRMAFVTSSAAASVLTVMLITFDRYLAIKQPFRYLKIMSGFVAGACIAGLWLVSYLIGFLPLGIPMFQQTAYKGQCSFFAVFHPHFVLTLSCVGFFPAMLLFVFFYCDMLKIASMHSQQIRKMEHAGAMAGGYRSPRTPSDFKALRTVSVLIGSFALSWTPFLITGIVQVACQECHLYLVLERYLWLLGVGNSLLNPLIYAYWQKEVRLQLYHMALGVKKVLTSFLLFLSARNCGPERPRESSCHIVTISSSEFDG
Procedure, shortened: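 Flp-In-T-Rex-HEK293 cells overexpressing human GPR119, induced with tetracycline for 24 h, plated at 5000 cells/well in D-MEM assay buffer with 1 mM IBMX and 0.01% BSA. Cells exposed to compound for 30 min at 37 °C. cAMP read by HTRF kit (HiRange). Response = stimulated minus basal cAMP. EC50 = concentration giving 50% of maximal response.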

[2] = Drug metabolism in human liver microsomes after 15 mins; format: ADME; conditions: read-out: Drug metabolism
Procedure, shortened: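 Compound incubated 15 min with human liver microsomes at 1 mg protein/mL; result expressed as percent metabolized.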

[3] = Thermodynamic solubility of the compound in phosphate buffer at pH 6.8; format: physicochemical; conditions: read-out: Therm_solubility
Procedure, shortened: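 Thermodynamic solubility measured in pH 6.8 phosphate buffer.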

[4] = Half life in Sprague-Dawley rat at 3 mg/kg, iv; format: ADME, organism-based; conditions: in vivo
[5] = Clearance in Sprague-Dawley rat at 3 mg/kg, iv; format: ADME, organism-based; conditions: in vivo
[6] = Oral bioavailability in Sprague-Dawley rat at 10 mg/kg; format: ADME, organism-based; conditions: in vivo
[7] = AUC (0 to infinity) in Sprague-Dawley rat at 10 mg/kg, po; format: ADME, organism-based; set-up: dose 10 mg/kg, time infinity, route oral; conditions: in vivo
[8] = Permeability of the compound at pH 6.2 by PAMPA; format: ADME; conditions: read-out: permeability
[9] = Volume of distribution at steady state in Sprague-Dawley rat at 3 mg/kg, iv; format: ADME, organism-based; conditions: in vivo, read-out: Vdss

EC50 [1] | metabolised at 0.25 h [2] | SMILES | other results
14 nM | – | CCCNC(=O)c1cc(F)c(-c2cc3cnn(C4CCN(C(=O)OC(C)C)CC4)c3cn2)cc1F | –
4 nM | 14.3% | CCc1cnc(N2CCC(n3ncc4cc(-c5ccc(S(C)(=O)=O)cc5F)ncc43)CC2)nc1 | solubility thermodynamic [3]: 0.34 µg/mL (≈ 0.707 µM); half-life [4]: 37 min; clearance [5]: 12.7 mL/min/kg; bioavailability [6]: 12.6%; AUC(0-inf) [7]: 1930 ng·h/mL; Papp [8]: 112 ×10⁻⁶ cm/s; Vd [9]: 0.537 L/kg
20 nM | – | CC(C)(C)OC(=O)N1CCC(n2ncc3cc(-c4ccc(S(C)(=O)=O)cc4)ncc32)CC1 | –
27 nM | – | CC(C)OC(=O)N1CCC(n2ncc3cc(-c4ccc(S(C)(=O)=O)cc4F)ncc32)CC1 | –
42 nM | 24.1% | CC(C)OC(=O)N1CCC(n2ncc3cc(-c4ccc(S(C)(=O)=O)cc4)ncc32)CC1 | solubility thermodynamic [3]: 0.67 µg/mL (≈ 1.51 µM)
52 nM | – | CC(C)OC(=O)N1CCC(n2ncc3cc(-c4cc(F)c(C(N)=O)cc4F)ncc32)CC1 | –
97 nM | – | CC(C)OC(=O)N1CCC(n2ncc3cc(-c4ccc(C(N)=O)cc4F)ncc32)CC1 | –
13 nM | 20.3% | CCc1cnc(N2CCC(n3ncc4cc(-c5ccc(S(C)(=O)=O)cc5)ncc43)CC2)nc1 | –
197 nM | – | CC(C)OC(=O)N1CCC(n2ncc3cc(-c4ccc(S(C)(=O)=O)nc4)ncc32)CC1 | –
92 nM | – | CC(C)OC(=O)N1CCC(n2ncc3cc(-c4cc(F)c(C(=O)NCCO)cc4F)ncc32)CC1 | –
31 nM | – | CC(C)(C)OC(=O)N1CCC(n2ncc3cc(-c4ccc(S(C)(=O)=O)cc4)ccc32)CC1 | –
46 nM | – | CC(C)OC(=O)N1CCC(n2ncc3cc(-c4cc(F)c(C(=O)N(C)C)cc4F)ncc32)CC1 | –
266 nM | – | CC(C)OC(=O)N1CCC(n2ncc3cc(Oc4cccc(S(C)(=O)=O)c4)ncc32)CC1 | –
10 nM | – | CCNC(=O)c1cc(F)c(-c2cc3cnn(C4CCN(C(=O)OC(C)C)CC4)c3cn2)cc1F | –
30 nM | 44.1% | Cc1ccc(N2CCC(n3ncc4cc(-c5ccc(S(C)(=O)=O)cc5)ncc43)CC2)nc1 | –
15 nM | 35.8% | CCc1cnc(N2CCC(n3ncc4cc(-c5cc(F)c(C(=O)NCCO)cc5F)ncc43)CC2)nc1 | solubility thermodynamic [3]: 0.69 µg/mL (≈ 1.36 µM)
177 nM | – | CC(C)OC(=O)N1CCC(n2ncc3cc(Oc4ccc(S(C)(=O)=O)cc4)ncc32)CC1 | –
11 nM | 79.8% | CC(C)COC(=O)N1CCC(n2ncc3cc(-c4ccc(S(C)(=O)=O)cc4)ncc32)CC1 | –
220 nM | – | CC(C)CCN1CCC(n2ncc3cc(-c4ccc(S(C)(=O)=O)cc4)ncc32)CC1 | –
63 nM | – | CC(C)(C)OC(=O)N1CCC(n2nnc3cc(-c4ccc(S(C)(=O)=O)cc4)ccc32)CC1 | –
10 nM | 2.1% | CC(C)(OC(=O)N1CCC(n2ncc3cc(-c4ccc(S(C)(=O)=O)cc4F)ncc32)CC1)C(F)F | solubility thermodynamic [3]: < 0.06 µg/mL
23 nM | 3.9% | CC(C)(OC(=O)N1CCC(n2ncc3cc(-c4ccc(S(C)(=O)=O)cc4)ncc32)CC1)C(F)F | –
